Tests used:
Escherichia coli = assay: Antibacterial activity against Escherichia coli at 50 to 100 uM after 24 hrs by well diffusion method; type: functional
How it was run: (§1)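 Nutrient agar plates with 10 mm wells cut by cork borer; 24-h subcultured bacteria swabbed on. Compounds dissolved in chloroform, 50 to 100 μM added to wells, gentamycin as standard. Incubated 24 h at 24–28 °C; inhibition zone diameter measured and converted to percent inhibition.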

Pseudomonas aeruginosa = assay: Antibacterial activity against Pseudomonas aeruginosa at 50 to 100 uM after 24 hrs by well diffusion method; type: functional; how it was run: as §1
Staphylococcus aureus = assay: Antibacterial activity against Staphylococcus aureus at 50 to 100 uM after 24 hrs by well diffusion method; type: functional; how it was run: as §1
Salmonella typhi = assay: Antibacterial activity against Salmonella typhi at 50 to 100 uM after 24 hrs by well diffusion method; type: functional, Salmonella enterica subsp. enterica serovar Typhi; parameters: unit not given here; how it was run: as §1
[1] = test system: Mycobacterium tuberculosis; assay: Antitubercular activity against Mycobacterium tuberculosis H37Rv at 6.25 ug/mL by MABA assay; type: functional; settings: read-out: GI
How it was run: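 Primary screen against M. tuberculosis H37Rv (ATCC 27294) in BACTEC 12B medium by broth microdilution Microplate Alamar Blue Assay; fluorescent compounds run instead in BACTEC 460 radiometric system. Compounds above 95% inhibition counted active.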

[2] = test system: Mycobacterium tuberculosis; assay: Antitubercular activity against Mycobacterium tuberculosis H37Rv by MABA assay; type: functional
How it was run: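 Actives re-tested at lower concentrations against H37Rv (ATCC 27294) in BACTEC 12B medium by Microplate Alamar Blue Assay. MIC taken as lowest concentration giving […] fluorescence reduction versus controls; rifampin reference.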

[3] = Cytotoxicity against Vero-C1008 cells at 6.25 to 50 ug/mL by neutral red uptake assay; type: cell-based; settings: chlorocebus sabaeus
How it was run: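 Vero-C-1008 cells exposed to 6.25 to 50 μg/mL compound; viability read by neutral red uptake.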

| SMILES | inhibition zone (Escherichia coli) [mm] | inhibition zone (Pseudomonas aeruginosa) [mm] | inhibition zone (Staphylococcus aureus) [mm] | Inhibition (Salmonella typhi) | inhibition of growth at 6.25 µg/mL [1] [%] | MIC [2] | Activity [3] |
| --- | --- | --- | --- | --- | --- | --- | --- |
| CC(=O)Nc1nc(Cc2nnc(SCC(=O)N/N=C/c3ccccc3)n2NC(=O)c2ccc(Cl)cc2)cs1 | 20 | 20 | 25 | 20 | 96 | 3.13 µM | Non-toxic |
| CC(=O)Nc1nc(Cc2nnc(S)n2N)cs1 | 22 | 27 | 28 | 24 | 96 | < 6.25 µg/mL | Non-toxic |
| N#CCSc1nnc(Cc2csc(NCCC(=O)O)n2)n1NC(=O)c1cccc([N+](=O)[O-])c1 | 24 | 23 | 25 | 24 | 96 | < 6.25 µg/mL | Non-toxic |
| O=C(O)CCNc1nc(Cc2nnc(S)n2NC(=O)c2cccc([N+](=O)[O-])c2)cs1 | 18 | 25 | 28 | 19 | 96 | 6.25 µM | Non-toxic |
| O=C(CCl)Nc1nc(Cc2nnc(S)n2NC(=O)c2cccc([N+](=O)[O-])c2)cs1 | 20 | 22 | 22 | 16 | 96 | 6.25 µM | Non-toxic |
| O=C(CSc1nnc(Cc2csc(NC(=O)c3ccccc3)n2)n1NC(=O)c1cccc([N+](=O)[O-])c1)N/N=C/c1ccccc1 | 25 | 30 | 32 | 24 | 96 | 0.39 µM | Non-toxic |
| O=C(CCl)Nc1nc(Cc2nnc(S)n2NC(=O)c2ccc(Cl)cc2)cs1 | 18 | 20 | 20 | 14 | 96 | 6.25 µM | Non-toxic |
| CC(=O)Nc1nc(Cc2nnc(SCC(=O)NN)n2NC(=O)c2cccc([N+](=O)[O-])c2)cs1 | 22 | 23 | 19 | 17 | 100 | 6.25 µM | Non-toxic |
| O=C(Nc1nc(Cc2nnc(S)n2NC(=O)c2ccc(Cl)cc2)cs1)c1ccccc1 | 10 | 10 | 16 | 18 | 96 | 6.25 µM | Non-toxic |
| O=C(O)CCNc1nc(Cc2nnc(SCC(=O)N/N=C/c3ccccc3)n2NC(=O)c2ccc(Cl)cc2)cs1 | 18 | 27 | 22 | 22 | 96 | 3.13 µM | Non-toxic |
| NNC(=O)CSc1nnc(Cc2csc(NC(=O)c3ccccc3)n2)n1NC(=O)c1cccc([N+](=O)[O-])c1 | 17 | 24 | 28 | 20 | 100 | 6.25 µM | Non-toxic |
| Nn1c(S)nnc1CSc1nnc(Cc2csc(NC(=O)CCl)n2)n1NC(=O)c1ccc(Cl)cc1 | 22 | 20 | 27 | 20 |  | < 6.25 µg/mL | Non-toxic |
| CC(=O)NNC(=O)CSc1nnc(Cc2csc(NC(=O)c3ccccc3)n2)n1NC(=O)c1cccc([N+](=O)[O-])c1 | 14 | 18 | 20 | 12 |  | < 6.25 µg/mL | Non-toxic |
| O=C(CSc1nnc(Cc2csc(NC(=O)c3ccccc3)n2)n1NC(=O)c1cccc([N+](=O)[O-])c1)NNC(=O)c1ccccc1 | 14 | 12 | 18 | 12 |  | < 6.25 µg/mL | Non-toxic |
| CC(=O)Nc1nc(Cc2nnc(SCSc3nnc(Cc4csc(NC(C)=O)n4)n3NC(=O)c3ccc(Cl)cc3)n2NC(=O)c2ccc(Cl)cc2)cs1 | 24 | 21 | 24 | 17 |  | < 6.25 µg/mL | Non-toxic |
| CC(=O)NNC(=O)CSc1nnc(Cc2csc(NCCC(=O)O)n2)n1NC(=O)c1cccc([N+](=O)[O-])c1 | 14 | 10 | 24 | 14 |  | < 6.25 µg/mL | Non-toxic |

| SMILES | inhibition zone (Escherichia coli) [mm] | inhibition zone (Pseudomonas aeruginosa) [mm] | inhibition zone (Staphylococcus aureus) [mm] | Inhibition (Salmonella typhi) | inhibition of growth at 6.25 µg/mL [1] [%] | MIC [2] | Activity [3] |
| --- | --- | --- | --- | --- | --- | --- | --- |
| CC(=O)NNC(=O)CSc1nnc(Cc2csc(NCCC(=O)O)n2)n1NC(=O)c1ccc(Cl)cc1 | 26 | 21 | 20 | 18 |  | < 6.25 µg/mL | Non-toxic |
| CC(=O)NNC(=O)CSc1nnc(Cc2csc(NC(C)=O)n2)n1NC(=O)c1ccc(Cl)cc1 | 20 | 19 | 27 | 23 |  | < 6.25 µg/mL | Non-toxic |
| O=C(CCl)Nc1nc(Cc2nnc(SCSc3nnc(Cc4csc(NC(=O)CCl)n4)n3NC(=O)c3cccc([N+](=O)[O-])c3)n2NC(=O)c2cccc([N+](=O)[O-])c2)cs1 | 27 | 30 | 18 | 24 |  | < 6.25 µg/mL | Non-toxic |
| O=C(O)CCNc1nc(Cc2nnc(SCC(=O)NNC(=O)c3ccccc3)n2NC(=O)c2cccc([N+](=O)[O-])c2)cs1 | 10 | 10 | 12 | 14 |  | < 6.25 µg/mL | Non-toxic |
| O=C(CCl)NNC(=O)CSc1nnc(Cc2csc(NC(=O)CCl)n2)n1NC(=O)c1cccc([N+](=O)[O-])c1 | 12 | 16 | 14 | 18 |  | < 6.25 µg/mL | Non-toxic |
| O=C(CSc1nnc(Cc2csc(NC(=O)CCl)n2)n1NC(=O)c1ccc(Cl)cc1)NNC(=O)c1ccccc1 | 21 | 26 | 21 | 20 |  | < 6.25 µg/mL | Non-toxic |
| CC(=O)NNC(=O)CSc1nnc(Cc2csc(NC(=O)CCl)n2)n1NC(=O)c1cccc([N+](=O)[O-])c1 | 18 | 24 | 27 | 24 |  | < 6.25 µg/mL | Non-toxic |
| COC(=O)CSc1nnc(Cc2csc(NC(=O)c3ccccc3)n2)n1NC(=O)c1cccc([N+](=O)[O-])c1 | 24 | 11 | 22 | 24 |  | < 6.25 µg/mL | Non-toxic |
| CC(=O)Nc1nc(Cc2nnc(SCSc3nnc(Cc4csc(NC(C)=O)n4)n3NC(=O)c3cccc([N+](=O)[O-])c3)n2NC(=O)c2cccc([N+](=O)[O-])c2)cs1 | 26 | 32 | 27 | 26 |  | < 6.25 µg/mL | Non-toxic |
| COC(=O)CSc1nnc(Cc2csc(NC(C)=O)n2)n1NC(=O)c1ccc(Cl)cc1 | 10 | 16 | 20 | 10 |  | < 6.25 µg/mL | Non-toxic |
| COC(=O)CSc1nnc(Cc2csc(NC(=O)CCl)n2)n1NC(=O)c1ccc(Cl)cc1 | 10 | 16 | 18 | 12 |  | < 6.25 µg/mL | Non-toxic |
| Nn1c(S)nnc1CSc1nnc(Cc2csc(NC(=O)CCl)n2)n1NC(=O)c1cccc([N+](=O)[O-])c1 | 18 | 26 | 20 | 21 |  | < 6.25 µg/mL | Non-toxic |
| O=C(CCl)NNC(=O)CSc1nnc(Cc2csc(NC(=O)c3ccccc3)n2)n1NC(=O)c1cccc([N+](=O)[O-])c1 | 18 | 11 | 14 | 12 |  | < 6.25 µg/mL | Non-toxic |
| Nn1c(S)nnc1CSc1nnc(Cc2csc(NC(=O)c3ccccc3)n2)n1NC(=O)c1cccc([N+](=O)[O-])c1 | 20 | 27 | 24 | 19 |  | < 6.25 µg/mL | Non-toxic |
| COC(=O)CSc1nnc(Cc2csc(NC(=O)CCl)n2)n1NC(=O)c1cccc([N+](=O)[O-])c1 | 20 | 24 | 26 | 20 |  | < 6.25 µg/mL | Non-toxic |

Source: ChEMBL document CHEMBL1148007, “Synthesis of new S-derivatives of clubbed triazolyl thiazole as anti-Mycobacterium tuberculosis agents” (Bioorg Med Chem, 2007)
